In ChEMBL document CHEMBL2380270, “Radiosynthesis and first evaluation in mice of [(18)F]NS14490 for molecular imaging of α7 nicotinic acetylcholine receptors” (Bioorg Med Chem, 2013):

How the values were obtained:
Format in all cases: ADME, organism-based
[1] = Biodistribution in CD1 mouse urine at 200 to 300 kBq, iv measured at 60 mins by gamma counting analysis; conditions: in vivo, 1 h
How it was run: (§1)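 Female CD-1 mice given 200–300 kBq tracer intravenously. Animals anaesthetised for blood and urine sampling, then killed by cervical dislocation at 5, 15, 30 or 60 min (n = 3 per time; n = 7 at 60 min). Organs removed and weighed, activity gamma-counted, expressed as % injected dose per g wet weight. Blocking arm: 10 mg/kg i.p. in 0.9% saline, 10 min before tracer; two-tailed unpaired t test versus control.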

Urinary bladder [2] = experiment: Biodistribution in CD1 mouse bladder at 200 to 300 kBq, iv measured at 60 mins by gamma counting analysis; conditions: in vivo, 1 h
How it was run: (§2)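 Female CD-1 mice, 200–300 kBq radiotracer given iv, n = 3 per time point. Animals anaesthetised for blood and urine sampling, then killed by cervical dislocation at 5, 15, 30 or 60 min p.i. Organs removed, weighed and gamma-counted; uptake expressed as % injected dose per g wet tissue.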

Femur [3] = experiment: Biodistribution in CD1 mouse femur at 200 to 300 kBq, iv measured at 30 mins by gamma counting analysis; conditions: in vivo, 0.5 h; how it was run: as §2
Mus musculus [4] = experiment: Biodistribution in CD1 mouse large intestine at 200 to 300 kBq, iv measured at 60 mins by gamma counting analysis in presence of SSR180711; conditions: in vivo, 1 h
How it was run: (§3)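 Blocking study in female CD-1 mice, n = 7 per blocker, with a matching control group. SSR180711 or NS6740 given at 10 mg kg⁻¹ ip in 0.9% saline 10 min before iv radiotracer (200–300 kBq). Organs taken at 60 min p.i., weighed and gamma-counted; uptake as % ID per g wet weight. Compared with control by two-tailed independent Student's t test.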

Femur [5] = experiment: Biodistribution in CD1 mouse femur at 200 to 300 kBq, iv measured at 15 mins by gamma counting analysis; conditions: in vivo, 0.25 h; how it was run: as §2
Lung [6] = experiment: Biodistribution in CD1 mouse lung at 200 to 300 kBq, iv measured at 30 mins by gamma counting analysis; conditions: in vivo, 0.5 h
How it was run: (§4)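 Female CD-1 mice received 200–300 kBq [18F]radiotracer intravenously. Blood and urine were sampled under anaesthesia, then mice were killed by cervical dislocation at 5, 15, 30 or 60 min p.i. (n = 3; control at 60 min n = 7). Organs were removed and weighed, activity was gamma-counted, and uptake was expressed as % injected dose per g wet tissue.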

Muscle tissue [7] = experiment: Biodistribution in CD1 mouse muscle at 200 to 300 kBq, iv measured at 60 mins by gamma counting analysis; conditions: in vivo, 1 h; how it was run: as §4
Mus musculus [8] = experiment: Biodistribution in CD1 mouse thymus at 200 to 300 kBq, iv measured at 30 mins by gamma counting analysis; conditions: in vivo, 0.5 h; how it was run: as §4
Blood [9] = experiment: Biodistribution in CD1 mouse blood at 200 to 300 kBq, iv measured at 60 mins by gamma counting analysis in presence of SSR180711; conditions: in vivo, 1 h; how it was run: as §3
Stomach [10] = experiment: Biodistribution in CD1 mouse stomach at 200 to 300 kBq, iv measured at 5 mins by gamma counting analysis; conditions: in vivo; how it was run: as §4
Stomach [11] = experiment: Biodistribution in CD1 mouse stomach at 200 to 300 kBq, iv measured at 60 mins by gamma counting analysis in presence of SSR180711; conditions: in vivo, 1 h
How it was run: (§5)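 Blocking design in female CD-1 mice, n = 7 per group. The blocker was given at 10 mg kg^-1 i.p. in 0.9% saline 10 min before i.v. 200–300 kBq [18F]radiotracer. Mice were killed at 60 min p.i. and organs weighed and gamma-counted as % ID per g wet weight. Blocked groups were compared with controls by two-tailed independent Student's t test.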

Muscle tissue [12] = experiment: Biodistribution in CD1 mouse muscle at 200 to 300 kBq, iv measured at 60 mins by gamma counting analysis in presence of SSR180711; conditions: in vivo, 1 h; how it was run: as §5
Spleen = experiment: Biodistribution in CD1 mouse spleen at 200 to 300 kBq, iv measured at 60 mins by gamma counting analysis in presence of SSR180711; conditions: in vivo, 1 h; how it was run: as §5
[13] = Biodistribution in CD1 mouse urine at 200 to 300 kBq, iv measured at 60 mins by gamma counting analysis in presence of SSR180711; conditions: in vivo, 1 h; how it was run: as §1
Blood [14] = experiment: Biodistribution in CD1 mouse blood at 200 to 300 kBq, iv measured at 30 mins by gamma counting analysis; conditions: in vivo, 0.5 h; how it was run: as §2
Urinary bladder [15] = experiment: Biodistribution in CD1 mouse bladder at 200 to 300 kBq, iv measured at 60 mins by gamma counting analysis in presence of SSR180711; conditions: in vivo, 1 h; how it was run: as §3
Mus musculus [16] = experiment: Biodistribution in CD1 mouse small intestine at 200 to 300 kBq, iv measured at 60 mins by gamma counting analysis in presence of SSR180711; conditions: in vivo, 1 h; how it was run: as §5
Mus musculus [17] = experiment: Biodistribution in CD1 mouse large intestine at 200 to 300 kBq, iv measured at 5 mins by gamma counting analysis; conditions: in vivo; how it was run: as §2
Lung [18] = experiment: Biodistribution in CD1 mouse lung at 200 to 300 kBq, iv measured at 15 mins by gamma counting analysis; conditions: in vivo, 0.25 h; how it was run: as §4
Pancreas = experiment: Biodistribution in CD1 mouse pancreas at 200 to 300 kBq, iv measured at 60 mins by gamma counting analysis in presence of SSR180711; conditions: in vivo, 1 h; how it was run: as §5
Lung [19] = experiment: Biodistribution in CD1 mouse lung at 200 to 300 kBq, iv measured at 60 mins by gamma counting analysis; conditions: in vivo, 1 h; how it was run: as §4

SMILES: O=C(Oc1ccc(Br)cc1)N1CCN2CCC1CC2 [SSR180711]
- Drug uptake [1]: 152 % ID/g
- Drug uptake (Urinary bladder [2]): 1.88 % ID/g
- Drug uptake (Femur [3]): 1.48 % ID/g
- Drug uptake (Mus musculus [4]): 5.46 % ID/g
- Drug uptake (Femur [5]): 2.15 % ID/g
- Drug uptake (Lung [6]): 6.78 % ID/g
- Drug uptake (Muscle tissue [7]): 1 % ID/g
- Drug uptake (Mus musculus [8]): 2.6 % ID/g
- Drug uptake (Blood [9]): 0.78 % ID/g
- Drug uptake (Stomach [10]): 3.92 % ID/g
- Drug uptake (Stomach [11]): 7.76 % ID/g
- Drug uptake (Muscle tissue [12]): 1.02 % ID/g
- Drug uptake (Spleen): 7.53 % ID/g
- Drug uptake [13]: 270 % ID/g
- Drug uptake (Blood [14]): 1.01 % ID/g
- Drug uptake (Urinary bladder [15]): 1.47 % ID/g
- Drug uptake (Mus musculus [16]): 15.9 % ID/g
- Drug uptake (Mus musculus [17]): 1.36 % ID/g
- Drug uptake (Lung [18]): 10.8 % ID/g
- Drug uptake (Pancreas): 2.96 % ID/g
- Drug uptake (Lung [19]): 4.88 % ID/g
